Assay results of several laboratories.
Target: Serine/threonine-protein kinase PLK4 (PLK4, Homo sapiens, UniProt O00444)
Residues used in one study (O00444 1-970): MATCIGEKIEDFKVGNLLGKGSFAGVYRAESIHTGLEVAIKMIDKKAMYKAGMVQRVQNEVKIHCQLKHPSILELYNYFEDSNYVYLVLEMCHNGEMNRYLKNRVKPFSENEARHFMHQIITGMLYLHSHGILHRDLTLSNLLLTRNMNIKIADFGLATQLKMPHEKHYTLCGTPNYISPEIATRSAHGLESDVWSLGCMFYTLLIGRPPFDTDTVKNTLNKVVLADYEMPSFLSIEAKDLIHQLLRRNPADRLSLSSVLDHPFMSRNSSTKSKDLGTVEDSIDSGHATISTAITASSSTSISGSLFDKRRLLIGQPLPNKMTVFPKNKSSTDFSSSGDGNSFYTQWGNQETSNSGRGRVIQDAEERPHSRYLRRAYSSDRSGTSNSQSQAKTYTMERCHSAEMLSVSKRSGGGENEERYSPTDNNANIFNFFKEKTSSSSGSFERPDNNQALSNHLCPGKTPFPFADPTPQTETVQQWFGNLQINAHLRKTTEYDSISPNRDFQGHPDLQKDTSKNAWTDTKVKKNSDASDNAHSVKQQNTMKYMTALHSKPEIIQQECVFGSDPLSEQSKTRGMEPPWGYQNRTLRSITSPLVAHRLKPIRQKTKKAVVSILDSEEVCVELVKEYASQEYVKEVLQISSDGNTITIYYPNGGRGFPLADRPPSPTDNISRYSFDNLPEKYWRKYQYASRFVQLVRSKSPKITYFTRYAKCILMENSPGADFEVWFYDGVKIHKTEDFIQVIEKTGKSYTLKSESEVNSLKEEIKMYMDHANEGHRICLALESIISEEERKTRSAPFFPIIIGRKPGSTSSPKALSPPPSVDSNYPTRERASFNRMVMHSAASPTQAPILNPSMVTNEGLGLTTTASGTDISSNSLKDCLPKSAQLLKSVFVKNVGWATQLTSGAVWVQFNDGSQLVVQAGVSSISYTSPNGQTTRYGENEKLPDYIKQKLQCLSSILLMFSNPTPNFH

SMILES | read-out | mode | technique | concentration | quantity | value
CN(C)c1ncnc(-c2ccc3nc(Nc4cc(CN5CCN(C(=O)CC(F)(F)F)CC5)ccn4)[nH]c3c2)c1Cl | cell-free assay | – | competition with immobilised ligand | 1 µM | remaining binding | 76%
Cc1sc(C(=O)NC2COC2)cc1-n1cc(NC(=O)Nc2c(F)cccc2Cl)cn1 | enzyme activity | inhibitor | – | 10 µM | remaining activity | 100%
CN1CC(Oc2cnc(C#N)cc2-c2ccn3nc(NC(=O)C4CC4)cc3c2)C1 | enzyme activity | inhibitor | – | 1 µM | inhibition | -5%
Cc1ccc(C(=O)Nc2ccc(CN3CCN(C)CC3)c(C(F)(F)F)c2)cc1C#Cc1cnc2cccnn12 | enzyme activity | inhibitor | – | 23.5 nM | remaining activity | 84%
CC(C)(O)[C@H]1CC[C@H](Nc2ccc3ncc(-c4cccc(C(F)(F)F)c4)n3n2)CC1 | enzyme activity | inhibitor | – | 1 µM | remaining activity | 101%
CC(C)(C)c1nc(-c2cccc(NS(=O)(=O)c3c(F)cccc3F)c2F)c(-c2ccnc(N)n2)s1 | enzyme activity | inhibitor | radiometric | 1 µM | remaining activity | 6%
Cc1ccc(C(=O)NCc2ccsc2)cc1C#Cc1cn(C(C)C)c2ncnc(N)c12 | enzyme activity | inhibitor | – | 1 µM | activity vs control | 75%
O=C(Nc1cccnn1)N1CC(C/C=C/c2cncc(Oc3ccc(C(F)(F)F)cn3)n2)C1 | cell-free assay | – | competition with immobilised ligand | 1 µM | remaining binding | 98%
Nc1ncnc2occ(-c3ccc(NC(=O)Nc4cc(C(F)(F)F)ccc4F)cc3)c12 | cell-free assay | inhibitor | – | 20 µM | remaining signal | 0.55%
CC(C)(C)c1nc2c(s1)c1nc(N)ncc1c1ccc(NS(=O)(=O)c3c(F)cccc3F)c(F)c12 | enzyme activity | inhibitor | radiometric | 1 µM | remaining activity | 44%
COc1cc2nccc(Oc3ccc(NC(=O)Nc4ccc(F)cc4F)c(F)c3)c2cc1OC | thermal stability | – | DSF | 10 µM | ΔTm | 5 to 10 °C
COc1cc(Cl)c(C(=O)N[C@@H](CN[C@H]2CC[C@@H](N)CC2)Cc2ccc(C#N)cc2)cc1-c1ccc(CN[C@H](C)c2ccc(C)cc2)o1 | enzyme activity | inhibitor | – | 1 µM | remaining activity | 83%
O=C(Nc1cnn(-c2csc(C(=O)NC3COC3)c2)c1)Nc1ccccc1Cl | enzyme activity | inhibitor | – | 5 µM | remaining activity | 88.2%
